From PubChem BioAssay AID638 (SRMLSC, 2007) come the findings set out here.

In all, about 1,300 compounds went through this assay and about 65 (5%) were called active. The list is a sample of the results. Results with a measured potency or affinity are listed apart. A number with no mark means an inactive call.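 The calls were made as follows: active = growth inhibition reaching a set limit at one or more tested doses; inactive = the rest.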

The nature of the test: wild-type E. coli BW25113 antibacterial activity – OD615, dose response (AID 638). The conditions noted are these: at 100 µM (top of the series) unless noted. An outline of the steps:
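Assay system: E. coli BW25113 wild type. Doses: compound concentration series. Timing: 20 h compound exposure, 37 °C. Technique: OD615 absorbance. Medium: LB broth containing kanamycin at 50 µg/mL. Benchmarks: chloramphenicol at 30 µM final as inhibition control. Measure: IC50 from 4-parameter logistic, bounds fixed 0–100%.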
With `CCCCOC(=O)Nc1ccc(C(=O)OCCC)cc1`, the growth inhibition was 6.71%.

Consider `CC(C)(C)C1CCC2(CC1)C(C#N)=C(SCC(=O)NC1CCCCC1)NC(=O)C2C#N` (stereo not given), for which the growth inhibition is 12.2%.

As to `Cc1cc(N2CCCCC2)nc(SCc2ccc(C#N)cc2)n1`, the growth inhibition was -5.55%.

Consider `c1csc(-c2noc(COc3ccc4c(c3)CCCC4)n2)c1`, for which the growth inhibition is 14.2%.

For the compound `O=C(Nc1ccc2c(c1)CCC2)C1COc2ccccc2O1` (stereo not given), the growth inhibition was 7.62%.

Turning to `CC(C)COC(=O)NCCOC(=O)Nc1cccc(Cl)c1`, the growth inhibition was 18.9%.

As to `CCOc1ccc2[nH]c3c(N4CCN(c5ccccn5)CC4)ncnc3c2c1`, the growth inhibition is -8.17%.

Take `COc1ccc(OC)c(S(=O)(=O)N2CCN(c3c(C)cccc3C)CC2)c1`: the growth inhibition is -10%.

`Cc1cc(-c2ccco2)c(C#N)c2nc3ccccc3n12`: the growth inhibition was -4.65%.

For `c1ccc(-n2nnnc2Oc2cccc3cccnc23)cc1`, the growth inhibition is 2.63%.

With `O=C(Nc1ccc(Cl)c(Cl)c1)N1CCSC1c1ccco1` (stereo not given), the growth inhibition is 15.6%.

For the compound `CCn1c(C(=O)N2CCC(Cc3ccccc3)CC2)cc2sccc21`, the growth inhibition is -18.6%.

`CCOC(=O)c1ccccc1NC(=O)C(C)Oc1ccccc1` (stereo not given): the growth inhibition was -0.25%.

On to `N#CC1=C(SCC(=O)NC23CC4CC(CC(C4)C2)C3)NC(=O)C(C#N)C12CCCCC2` (stereo not given), for which the growth inhibition was 18.1% (active).

With `CCOC(=O)Cc1nnc2c(Nc3ccccc3F)nc3nonc3n12`, the growth inhibition was -6.59%.

Turning to `CC(OC(=O)c1ccccc1NCc1ccco1)C(=O)Nc1ncc(Cl)cc1Cl` (stereo not given), the growth inhibition is 11.2%.

As for `c1ccc(-c2nc(N3CCCCCC3)c3ccccc3n2)nc1`, the growth inhibition is 17.1% [at 50 µM].

As to `O=C(C1CC1)N1CCc2cc(S(=O)(=O)NCCC3=CCCCC3)ccc21`, the growth inhibition is 9.41%.

As for `CCOC(=O)C1CN(c2cc3c(cc2F)c(=O)c(C(=O)O)cn3CC)OC1C(=O)OCC` (stereo not given), the growth inhibition was 3.92%.

As for `CCCN(CCC)C(=O)CSc1nc2ccccc2c(=O)n1C1CCCC1`, the growth inhibition was -6.85%.
